Measurements published in ChEMBL document CHEMBL2311448, “Enantioselective synthesis of derivatives and structure-activity relationship study in the development of NA255 as a novel host-targeting anti-HCV agent” (Bioorg Med Chem Lett, 2013).

Tests used:
[1] = Cytotoxicity against human Hepatoma cells; format: cell-based
[2] = Cmax in Sprague-Dawley rat liver at 10 mg/kg, sc at 2 hrs; format: ADME, organism-based; design: dose 10 mg/kg, route subcutaneous
Summary of the method: (§1)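 Male Sprague–Dawley rats got a single subcutaneous dose of 10 mg/kg (n = 2) in 10% PEG300–10% HPCD in water. Plasma and liver concentrations were measured over time after dosing. Footnotes mark concentrations taken at 0.5 h and at 2 h postdosing. One compound was given as its tri-sodium salt.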

[3] = Mean residence time in Sprague-Dawley rat liver at 10 mg/kg, sc; format: ADME, organism-based; design: dose 10 mg/kg, route subcutaneous; summary of the method: as §1
[4] = Half life in Sprague-Dawley rat liver at 10 mg/kg, sc; format: ADME, organism-based; design: dose 10 mg/kg, route subcutaneous; summary of the method: as §1
[5] = Half life in Sprague-Dawley rat plasma at 10 mg/kg, sc; format: ADME, organism-based; design: dose 10 mg/kg, route subcutaneous; summary of the method: as §1
[6] = AUC in Sprague-Dawley rat liver at 10 mg/kg, sc; format: ADME, organism-based; design: dose 10 mg/kg, route subcutaneous; summary of the method: as §1
[7] = AUC in Sprague-Dawley rat plasma at 10 mg/kg, sc; format: ADME, organism-based; design: dose 10 mg/kg, route subcutaneous; summary of the method: as §1
[8] = Mean residence time in Sprague-Dawley rat plasma at 10 mg/kg, sc; format: ADME, organism-based; design: dose 10 mg/kg, route subcutaneous; summary of the method: as §1
[9] = Cmax in Sprague-Dawley rat plasma at 10 mg/kg, sc at 0.5 hrs; format: ADME, organism-based; design: dose 10 mg/kg, route subcutaneous; summary of the method: as §1
Hepatitis C virus = assay: Antiviral activity against HCV infected in human hepatoma cells assessed as inhibition of viral replication; format: functional, organism-based, Hepacivirus hominis

Row | SMILES | CC50 [1] [nM] | IC50 (Hepatitis C virus) [nM] | other results
1 | CCCCCCCC(=O)CCCCCC/C=C/[C@H](C(=O)N[C@@H](Cc1ccc(OCC=C(C)C)cc1)C(=O)O)[C@@](O)(CC(=O)O)C(=O)O | > 5000 |  | 
2 | CCCCCCCC(=O)CCCCCC/C=C/[C@H](C(=O)N[C@@H](Cc1ccc(-c2cccc(OC)c2)cc1)C(=O)[O-])[C@@](O)(CC(=O)[O-])C(=O)[O-].[Na+].[Na+].[Na+] |  |  | Cmax [2]: 5920 ng/mL; MRT [3]: 16.1 h; half-life [4]: 21.3 h; half-life [5]: 14.8 h; AUC [6]: 82900 ng·h/mL; AUC [7]: 2590 ng·h/mL; MRT [8]: 12.9 h; Cmax [9]: 351 ng/mL
3 | CC#CCOc1ccc(C[C@H](NC(=O)[C@@H](/C=C/CCCCCCC(=O)CCCCCCC)[C@@](O)(CC(=O)[O-])C(=O)[O-])C(=O)[O-])cc1.[Na+].[Na+].[Na+] |  |  | Cmax [2]: 7100 ng/mL; MRT [3]: 7.3 h; half-life [4]: 4.75 h; half-life [5]: 3.99 h; AUC [6]: 49600 ng·h/mL; AUC [7]: 3050 ng·h/mL; MRT [8]: 5.48 h; Cmax [9]: 604 ng/mL
4 | CCCCCCCC(=O)CCCCCC/C=C/[C@H](C(=O)N[C@@H](Cc1ccc(OCc2ccccc2)cc1)C(=O)[O-])[C@@](O)(CC(=O)[O-])C(=O)[O-].[Na+].[Na+].[Na+] |  |  | Cmax [2]: 6590 ng/mL; MRT [3]: 17 h; half-life [4]: 27.3 h; half-life [5]: 9.81 h; AUC [6]: 100000 ng·h/mL; AUC [7]: 2690 ng·h/mL; MRT [8]: 13.6 h; Cmax [9]: 209 ng/mL
5 | CCCCCCCC(=O)CCCCCC/C=C/[C@H](C(=O)N[C@@H](CC1CCCCC1)C(=O)O)[C@@](O)(CC(=O)O)C(=O)O | > 5000 | > 5000 | 
6 | CCCCCCCC(=O)CCCCCC/C=C/[C@H](C(=O)N[C@@H](Cc1cccc2ccccc12)C(=O)O)[C@@](O)(CC(=O)O)C(=O)O | > 1000 | > 1000 | 
7 | CCCCCCCC(=O)CCCCCC/C=C/[C@H](C(=O)N[C@@H](Cc1ccc2ccccc2c1)C(=O)O)[C@@](O)(CC(=O)O)C(=O)O | > 5000 | 14 | 
8 | CCCCCCCC(=O)CCCCCC/C=C/[C@H](C(=O)N[C@@H](Cc1ccc(OC)cc1)C(=O)O)[C@@](O)(CC(=O)O)C(=O)O | > 5000 | 6.4 | 
9 | CCCCCCCC(=O)CCCCCC/C=C/[C@H](C(=O)N[C@@H](Cc1ccc(OCCC)cc1)C(=O)O)[C@@](O)(CC(=O)O)C(=O)O | > 5000 | 2.6 | 
10 | CCCCCCCC(=O)CCCCCC/C=C/[C@H](C(=O)N[C@@H](Cc1ccc(OCCCC)cc1)C(=O)O)[C@@](O)(CC(=O)O)C(=O)O | > 5000 | 1.2 | 
11 | CC#CCOc1ccc(C[C@H](NC(=O)[C@@H](/C=C/CCCCCCC(=O)CCCCCCC)[C@@](O)(CC(=O)O)C(=O)O)C(=O)O)cc1 | > 5000 | 1.2 | 
12 | CCCCCCCC(=O)CCCCCC/C=C/[C@H](C(=O)N[C@@H](Cc1ccc(OCCCN)cc1)C(=O)O)[C@@](O)(CC(=O)O)C(=O)O | > 1000 | 38 | 
13 | CCCCCCCC(=O)CCCCCC/C=C/[C@H](C(=O)N[C@@H](Cc1ccc(Oc2ccccc2)cc1)C(=O)O)[C@@](O)(CC(=O)O)C(=O)O | > 5000 | 1.9 | 
14 | CCCCCCCC(=O)CCCCCC/C=C/[C@H](C(=O)N[C@@H](Cc1ccc(OCc2ccccc2)cc1)C(=O)O)[C@@](O)(CC(=O)O)C(=O)O | > 5000 | 0.32 | 
15 | CCCCCCCC(=O)CCCCCC/C=C/[C@H](C(=O)N[C@@H](Cc1ccc(-c2ccccc2)cc1)C(=O)O)[C@@](O)(CC(=O)O)C(=O)O | > 5000 | 1.6 | 
16 | CCCCCCCC(=O)CCCCCC/C=C/[C@H](C(=O)N[C@@H](Cc1ccc(-c2cccc(OC)c2)cc1)C(=O)O)[C@@](O)(CC(=O)O)C(=O)O | > 1000 | 2.6 | 
17 | CCCCCCCC(=O)CCCCCC/C=C/[C@H](C(=O)N[C@@H](Cc1ccc(-c2cccnc2)cc1)C(=O)O)[C@@](O)(CC(=O)O)C(=O)O | > 1000 | 10 | 
18 | CCCCCCC(=O)CCCCCC/C=C/[C@H](C(=O)N[C@@H](Cc1ccc(OCCC(C)C)cc1)C(=O)O)[C@@](O)(CC(=O)O)C(=O)O | > 1000 | 19 | 

Row | SMILES | CC50 [1] [nM] | IC50 (Hepatitis C virus) [nM] | other results
19 | CCCC(=O)CCCCCC/C=C/[C@H](C(=O)N[C@@H](Cc1ccc(OCCC(C)C)cc1)C(=O)O)[C@@](O)(CC(=O)O)C(=O)O | > 5000 | 800 | 
20 | CCCCCCCCCC(=O)CCCC/C=C/[C@H](C(=O)N[C@@H](Cc1ccc(OCCC(C)C)cc1)C(=O)O)[C@@](O)(CC(=O)O)C(=O)O | > 1000 | 5.1 | 
21 | CCCCCC(=O)CCCCCCCC/C=C/[C@H](C(=O)N[C@@H](Cc1ccc(OCCC(C)C)cc1)C(=O)O)[C@@](O)(CC(=O)O)C(=O)O | > 1000 | 1.4 | 
22 | C=CCCCCCC(=O)CCCCCC/C=C/[C@H](C(=O)N[C@@H](Cc1ccc(OCCC(C)C)cc1)C(=O)O)[C@@](O)(CC(=O)O)C(=O)O | > 1000 | 6.1 | 
23 | CC(C)CCCCC(=O)CCCCCC/C=C/[C@H](C(=O)N[C@@H](Cc1ccc(OCCC(C)C)cc1)C(=O)O)[C@@](O)(CC(=O)O)C(=O)O | > 1000 | 5.7 | 
24 | CC(C)CCOc1ccc(C[C@H](NC(=O)[C@@H](/C=C/CCCCCCC(=O)Cc2ccccn2)[C@@](O)(CC(=O)O)C(=O)O)C(=O)O)cc1 | > 1000 | > 1000 | 
25 | CC(C)CCOc1ccc(C[C@H](NC(=O)[C@@H](/C=C/CCCCCCC(=O)CCc2ccccc2)[C@@](O)(CC(=O)O)C(=O)O)C(=O)O)cc1 | > 1000 | 290 | 
26 | CC(C)CCOc1ccc(C[C@H](NC(=O)[C@@H](/C=C/CCCCCCC(=O)CCC2CCCCC2)[C@@](O)(CC(=O)O)C(=O)O)C(=O)O)cc1 | > 1000 | 32 | 
27 | CCCCCCCC(=O)CCCCCC/C=C/[C@H](C(=O)N[C@H](Cc1ccc(OCCC(C)C)cc1)C(=O)O)[C@@](O)(CC(=O)O)C(=O)O | > 5000 | > 5000 | 
28 | CCCCCCCC(=O)CCCCCC/C=C/[C@H](C(=O)NCCc1ccc(OCCC(C)C)cc1)[C@@](O)(CC(=O)O)C(=O)O | > 5000 | 1000 | 
29 | CCCCCCCC(=O)CCCCCC/C=C/[C@H](C(=O)N[C@@H](Cc1ccc(OCCCC(C)C)cc1)C(=O)O)[C@@](O)(CC(=O)O)C(=O)O | > 1000 | 12 | 
30 | CCCCCCCC(=O)CCCCCC/C=C/[C@H](C(=O)N[C@@H](Cc1ccccc1)C(=O)O)[C@@](O)(CC(=O)O)C(=O)O | 13900 | 17 | 
31 | CCCCCCCC(=O)CCCCCC/C=C/[C@H](C(=O)N[C@@H](Cc1cccs1)C(=O)O)[C@@](O)(CC(=O)O)C(=O)O | > 1000 | 490 | 
32 | CCCCCCCC(=O)CCCCCC/C=C/[C@H](C(=O)N[C@@H](Cc1ccc(OCCC(C)C)cc1)C(=O)O)[C@@](O)(CC(=O)O)C(=O)O | > 5000 | 1.4 | 
33 | CCCCCCCC(=O)CCCCCCCC[C@H](C(=O)N[C@@H](Cc1ccc(OCCC(C)C)cc1)C(=O)O)[C@@](O)(CC(=O)O)C(=O)O | > 5000 | 150 | 
34 | CCCCCCCCCCCCCC/C=C/[C@H](C(=O)NC(Cc1ccc(OCC=C(C)C)cc1)C(=O)O)[C@@](O)(CC(=O)O)C(=O)O (some centres undefined) | > 50000 | 155 | 
35 | CCCCCCCCC(=O)CCCCCC/C=C/[C@H](C(=O)N[C@@H](Cc1ccc(OCCC(C)C)cc1)C(=O)O)[C@@](O)(CC(=O)O)C(=O)O | > 50000 | 6.9 | 
36 | CCCCCCCC(O)CCCCCC/C=C/[C@H](C(=O)N[C@@H](Cc1ccc(OCCC(C)C)cc1)C(=O)O)[C@@](O)(CC(=O)O)C(=O)O (mixture of isomers) | > 1000 | 25 | 
